The record followed here is ChEMBL document CHEMBL3046445, “Steroid conjugates: Synthesis and preliminary biological testing of pro-juvenoids” (2010).

Test [1] deals with Pyrrhocoris apterus. Put plainly: Inhibition of metamorphosis in freshly molted Pyrrhocoris apterus (red firebug) fourth-instar nymph assessed as compound dose per individual causing reduction in metamorphosis by oral drinking assay. The class given is functional. The method in brief: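 Drinking assay: compound in acetone was added to distilled water with Tween-80 at 0.025, 0.25, 2.5 and 25 per microlitre. It was offered in cotton-plugged glass vials at the end of the fourth nymphal instar, with the acetone/water/Tween-80 mixture as reference. Ten insects per concentration, three replicates, 25 ± 0.5 °C, 16L:8D, 50 ± 5% RH. Metamorphosis inhibition was scored morphologically after the last ecdysis.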

The subject of test [2] is Pyrrhocoris apterus. Nature of the test: Inhibition of metamorphosis in freshly molted Pyrrhocoris apterus (red firebug) fifth-instar nymph assessed as compound dose per individual causing reduction in metamorphosis by topical screening test. The class given is functional. The method in brief:
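Topical application with a Burkhard microapplicator; acetone alone served as the reference treatment. Ten insects per dose, three replicates. Insects were held in Petri dishes at 25 ± 0.5 °C, 16L:8D, 50 ± 5% RH, and checked daily. The degree of metamorphosis inhibition was scored morphologically after the next molt. ID-50 per individual was computed from linear regression tested by ANOVA.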

A value given as a limit tells only on which side of the number the result lay.

With `CCOC(=O)NCCOc1ccc(C[C@@H]2CCCC[C@@H]2OC(=O)CCC(=O)O[C@H]2CC[C@@]3(C)C(=CC[C@H]4[C@@H]5CC[C@H]([C@H](C)/C=C/[C@@H](CC)C(C)C)[C@@]5(C)CC[C@@H]43)C2)cc1`, the figures for the ID50 in the test with Pyrrhocoris apterus [1] and in the test on Pyrrhocoris apterus [2] were 4.989 µg and 0.0185 µg, respectively.
Turning to `CCOC(=O)NCCOc1ccc(C[C@H]2CCCC[C@@H]2OC(=O)CCC(=O)O[C@H]2CC[C@@]3(C)C(=CC[C@H]4[C@@H]5CC[C@H]([C@H](C)/C=C/[C@@H](CC)C(C)C)[C@@]5(C)CC[C@@H]43)C2)cc1`, the ID50 was more than 25 µg with Pyrrhocoris apterus [1] and more than 5 µg in the test on Pyrrhocoris apterus [2].
In the same order, the values of `CCOC(=O)NCCOc1ccc(C[C@@H]2CCCC[C@@H]2OC(=O)CC[C@@H](C)[C@H]2CC[C@H]3[C@@H]4[C@H](OC=O)C[C@@H]5C[C@H](OC=O)CC[C@]5(C)[C@H]4C[C@H](OC=O)[C@]23C)cc1` are 0.051 µg and 0.094 µg.
On the same counts, the results for `CCOC(=O)NCCOc1ccc(C[C@H]2CCCC[C@@H]2OC(=O)CC[C@@H](C)[C@H]2CC[C@H]3[C@@H]4[C@H](OC=O)C[C@@H]5C[C@H](OC=O)CC[C@]5(C)[C@H]4C[C@H](OC=O)[C@]23C)cc1` are 6.153 µg and 1.775 µg.
On the same counts, the results for `CCOC(=O)NCCOc1ccc(C[C@@H]2CCCC[C@@H]2OC(=O)CC[C@@H](C)[C@H]2CC[C@H]3[C@@H]4[C@H](OC=O)C[C@@H]5C[C@H](O)CC[C@]5(C)[C@H]4C[C@H](OC=O)[C@]23C)cc1` are 0.423 µg and 0.062 µg.
In the case of `CCOC(=O)NCCOc1ccc(C[C@H]2CCCC[C@@H]2OC(=O)CC[C@@H](C)[C@H]2CC[C@H]3[C@@H]4[C@H](OC=O)C[C@@H]5C[C@H](O)CC[C@]5(C)[C@H]4C[C@H](OC=O)[C@]23C)cc1`, the ID50 was more than 25 µg in the test on Pyrrhocoris apterus [1] and more than 5 µg with Pyrrhocoris apterus [2].
In the same order, the values of `CCOC(=O)NCCOc1ccc(C[C@H]2CCCC[C@@H]2O)cc1` (relative stereo) are 0.5 µg and 0.71 µg.
On the same counts, the results for `CCOC(=O)NCCOc1ccc(C[C@@H]2CCCC[C@@H]2O)cc1` (relative stereo) are 0.0012 µg and 0.001 µg.
On the same counts, the results for `COC(C)(C)CCC[C@H](C)C/C=C/C(C)=C/C(=O)OC(C)C` [METHOPRENE] are 0.41 µg and 0.01 µg.
On to `CCOC(=O)NCCOc1ccc(Oc2ccccc2)cc1` [PHENOXYCARB], for which the ID50 in the test with Pyrrhocoris apterus [1] amounted to 0.2 µg; with Pyrrhocoris apterus [2], 0.09 µg.
For `CC(COc1ccc(Oc2ccccc2)cc1)Oc1ccccn1` (configuration not stated) [PYRIPROXYFEN], the values for the ID50 in the test with Pyrrhocoris apterus [1] and in the test with Pyrrhocoris apterus [2] were 25 µg and 2.3 µg, respectively.
